# Assay results as given in ChEMBL document CHEMBL1153955, “Indolylarylsulfones bearing natural and unnatural amino acids. Discovery of potent inhibitors of HIV-1 non-nucleoside wild type and resistant mutant strains reverse transcriptase and coxsackie B4 virus” (J Med Chem, 2009).
# How the values were obtained:
# [1] = test system: Respiratory syncytial virus; test: Antiviral activity against RSV Long in human HeLa cells assessed as protection against virus-induced cytopathicity; format: functional, organism-based
# How it was run: (§1)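 Confluent cell monolayers inoculated with 100 CCID₅₀ virus. After 1-2 h adsorption, residual virus removed and cultures incubated with varying compound concentrations. Cytopathicity scored once it reached completion in untreated infected controls. EC₅₀ = dose reducing virus-induced cytopathogenicity by 50%.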
# [2] = test system: Vesicular stomatitis virus; test: Antiviral activity against VSV in human HeLa cells assessed as protection against virus-induced cytopathicity; format: functional, organism-based
# [3] = test system: Human immunodeficiency virus 1; test: Antiviral activity against HIV1 3B in human CEM cells assessed as protection against virus-induced cytopathicity after 4 days; format: functional, organism-based; conditions: Human immunodeficiency virus 1, 3B, CCRF-CEM, 96 h
# How it was run: (§2)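 CEM cells (~3 × 10⁵ cells/mL) infected with ~100 CCID₅₀ per mL of HIV-1 (IIIB) or HIV-2 (ROD), then seeded into wells containing compound dilutions. After 4 days at 37 °C, syncytium (giant cell) formation was examined microscopically. EC₅₀ = concentration protecting CEM cells from HIV cytopathicity by 50%.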
# [4] = test system: Human immunodeficiency virus 2; test: Antiviral activity against HIV2 ROD in human CEM cells assessed as protection against virus-induced cytopathicity after 4 days; format: functional, organism-based; conditions: Human immunodeficiency virus 2, ROD, CCRF-CEM, 96 h; how it was run: as §2
# [5] = test system: L1210; test: Antiproliferative activity against mouse L1210 cells after 2 days; format: cell-based; conditions: L1210, 48 h
# How it was run: (§3)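 Cells seeded at 5 × 10⁴ to 7.5 × 10⁴ cells/200 µL with or without serial compound dilutions; incubated at 37 °C for 2 days (L1210) or 3 days (Molt4/C8, CEM). Cell numbers counted with a Coulter counter. CC₅₀ = concentration reducing proliferation by 50% versus untreated controls, read from plots of cell number (% of control) against concentration. Means of at least two independent experiments.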
# [6] = Antiproliferative activity against human Molt4/C8 cells after 3 days; format: cell-based; conditions: MOLT-4, 72 h; how it was run: as §3
# [7] = test system: CCRF-CEM; test: Antiproliferative activity against human CEM cells after 3 days; format: cell-based; conditions: 72 h; how it was run: as §3
# [8] = test system: Human immunodeficiency virus 1; test: Antiviral activity against HIV1 with reverse transcriptase L100I mutation in human CEM cells assessed as protection against virus-induced cytopathicity; format: functional, organism-based; conditions: Human immunodeficiency virus 1, CCRF-CEM
# How it was run: (§4)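 CEM cells (~3 × 10⁵ cells/mL) were infected with ~100 CCID₅₀ virus per mL and seeded with serial compound dilutions. After 4 days at 37 °C, syncytium (giant cell) formation was scored microscopically. EC₅₀ is the concentration giving 50% protection against virus cytopathicity.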
# [9] = test system: Human immunodeficiency virus 1; test: Antiviral activity against HIV1 with reverse transcriptase K103N mutation in human CEM cells assessed as protection against virus-induced cytopathicity; format: functional, organism-based; conditions: Human immunodeficiency virus 1, CCRF-CEM; how it was run: as §4
# [10] = test system: Human immunodeficiency virus 1; test: Antiviral activity against HIV1 with reverse transcriptase Y181C mutation in human CEM cells assessed as protection against virus-induced cytopathicity; format: functional, organism-based; conditions: Human immunodeficiency virus 1, CCRF-CEM; how it was run: as §4
# [11] = test system: Human immunodeficiency virus 1; test: Antiviral activity against HIV1 with reverse transcriptase Y181I mutation in human CEM cells assessed as protection against virus-induced cytopathicity; format: functional, organism-based; conditions: Human immunodeficiency virus 1, CCRF-CEM; how it was run: as §4
# [12] = test system: Human immunodeficiency virus 1; test: Antiviral activity against HIV1 with reverse transcriptase Y188L mutation in human CEM cells assessed as protection against virus-induced cytopathicity; format: functional, organism-based; conditions: Human immunodeficiency virus 1, CCRF-CEM; how it was run: as §4
# [13] = target: Human immunodeficiency virus type 1 reverse transcriptase (Human immunodeficiency virus 1, UniProt Q72547); test: Inhibition of HIV1 reverse transcriptase p66/p51; conditions: read-out: IC50
# [14] = target: Human immunodeficiency virus type 1 reverse transcriptase (Human immunodeficiency virus 1, UniProt Q72547, L100I); test: Inhibition of HIV1 reverse transcriptase p66/p51 L100I mutant; conditions: read-out: IC50
# How it was run: (§5)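 Substrate was 0.5 µg poly(rA)/oligo(dT) 10:1 (0.3 µM 3′-OH ends) with 10 µM [³H]dTTP, at 37 °C. Acid-precipitable radioactivity was counted on GF/C filters after TCA washes.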
# [15] = target: Human immunodeficiency virus type 1 reverse transcriptase (Human immunodeficiency virus 1, UniProt Q72547, K103N); test: Inhibition of HIV1 reverse transcriptase p66/p51 K103N mutant; conditions: read-out: IC50; how it was run: as §5
# [16] = target: Human immunodeficiency virus type 1 reverse transcriptase (Human immunodeficiency virus 1, UniProt Q72547, Y181I); test: Inhibition of HIV1 reverse transcriptase p66/p51 Y181I mutant; conditions: read-out: IC50; how it was run: as §5
# [17] = Cytotoxicity against human HeLa cells assessed as drug level causing microscopically detectable alteration of normal cell morphology after 3 days; format: cell-based
# How it was run: (§6)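 Serial compound dilutions added to confluent HeLa or Vero monolayers. MCC = minimum concentration causing microscopically detectable alteration of cell morphology after 3 days of incubation.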
# [18] = Cytotoxicity against african green monkey Vero cells assessed as drug level causing microscopically detectable alteration of normal cell morphology after 3 days; format: cell-based; conditions: chlorocebus sabaeus; how it was run: as §6
# [19] = test system: Coxsackievirus B4; test: Antiviral activity against Coxsackievirus B4 in human HeLa cells assessed as protection against virus-induced cytopathicity; format: functional, organism-based; conditions: Enterovirus B; how it was run: as §1
# [20] = test system: Coxsackievirus B4; test: Antiviral activity against Coxsackievirus B4 in african green monkey Vero cells assessed as protection against virus-induced cytopathicity; format: functional, organism-based; conditions: Enterovirus B; how it was run: as §1
# [21] = test system: Human respirovirus 3; test: Antiviral activity against Parainfluenza virus type 3 in african green monkey Vero cells assessed as protection against virus-induced cytopathicity; format: functional, organism-based; conditions: Human respirovirus 3, Vero; how it was run: as §1
# [22] = test system: Mammalian orthoreovirus 1; test: Antiviral activity against Reovirus 1 in african green monkey Vero cells assessed as protection against virus-induced cytopathicity; format: functional, organism-based; conditions: Mammalian orthoreovirus 1, Vero; how it was run: as §1
# [23] = test system: Sindbis virus; test: Antiviral activity against Sindbis virus in african green monkey Vero cells assessed as protection against virus-induced cytopathicity; format: functional, organism-based; how it was run: as §1
# [24] = test system: Punta Toro virus; test: Antiviral activity against Punta Toro virus in african green monkey Vero cells assessed as protection against virus-induced cytopathicity; format: functional, organism-based; how it was run: as §1
# [25] = Cytotoxicity against human HEL cells assessed as drug level causing microscopically detectable alteration of normal cell morphology after 3 days; format: cell-based
# [26] = test system: Human alphaherpesvirus 1; test: Antiviral activity against HSV1 KOS in human HEL cells assessed as protection against virus-induced cytopathicity; format: functional, organism-based; conditions: Human alphaherpesvirus 1, KOS
# [27] = test system: Human alphaherpesvirus 2; test: Antiviral activity against HSV2 G in human HEL cells assessed as protection against virus-induced cytopathicity; format: functional, organism-based; conditions: Human alphaherpesvirus 2, strain G; how it was run: as §1
# [28] = test system: Vaccinia virus; test: Antiviral activity against Vaccinia virus Lederle in human HEL cells assessed as protection against virus-induced cytopathicity; format: functional, organism-based; conditions: Orthopoxvirus vaccinia
# [29] = test system: Vesicular stomatitis virus; test: Antiviral activity against VSV in human HEL cells assessed as protection against virus-induced cytopathicity; format: functional, organism-based
# [30] = test system: Human alphaherpesvirus 1; test: Antiviral activity against thymidine kinase deficient and acyclovir resistant HSV1 KOS in human HEL cells assessed as protection against virus-induced cytopathicity; format: functional, organism-based; conditions: Human alphaherpesvirus 1, KOS
# [31] = Cytotoxicity against MDCK cells assessed as drug level causing microscopically detectable alteration of normal cell morphology; format: cell-based, Canis lupus familiaris; conditions: dog
# [32] = Cytotoxicity against MDCK cells by MTS assay; format: cell-based, Canis lupus familiaris; conditions: dog
# [33] = test system: Influenza A virus; test: Antiviral activity against influenza H1N1 virus in MDCK cells assessed as reduction of virus-induced cytopathicity by visual cytopathic effect scoring method; format: functional, organism-based
# [34] = test system: Influenza A virus; test: Antiviral activity against influenza H1N1 virus in MDCK cells assessed as reduction of virus-induced cytopathicity by MTS method; format: functional, organism-based; conditions: Influenza A virus, H1N1, MDCK
# [35] = test system: Influenza A virus H3N2; test: Antiviral activity against influenza H3N2 virus in MDCK cells assessed as reduction of virus-induced cytopathicity by visual cytopathic effect scoring method; format: functional, organism-based
# [36] = test system: Influenza A virus H3N2; test: Antiviral activity against influenza H3N2 virus in MDCK cells assessed as reduction of virus-induced cytopathicity by MTS method; format: functional, organism-based
# [37] = test system: Influenza B virus; test: Antiviral activity against influenza B virus in MDCK cells assessed as reduction of virus-induced cytopathicity by visual cytopathic effect scoring method; format: functional, organism-based
# [38] = test system: Influenza B virus; test: Antiviral activity against influenza B virus in MDCK cells assessed as reduction of virus-induced cytopathicity by MTS method; format: functional, organism-based
# [39] = Cytotoxicity against feline CRFK cells by MTS assay; format: cell-based, Felis catus; conditions: cat
# [40] = test system: Feline coronavirus; test: Antiviral activity against Feline coronavirus in feline […] cells assessed as inhibition of virus-induced cytopathicity; format: functional, organism-based; conditions: Alphacoronavirus 1
# [41] = test system: Felid alphaherpesvirus 1; test: Antiviral activity against Feline herpesvirus in feline […] cells assessed as inhibition of virus-induced cytopathicity; format: functional, organism-based
structure (smiles),measurement,setting,value
Cc1cc(C)cc(S(=O)(=O)c2c(C(=O)NCCS(N)(=O)=O)[nH]c3ccc(Cl)cc23)c1,EC50,[1],> 4 µM
same,EC50,[2],> 4 µM
same,EC50,[3],0.0014 µM
same,EC50,[4],> 10 µM
same,IC50,[5],20 µM
same,IC50,[6],12 µM
same,IC50,[7],14 µM
same,IC50,[8],0.0012 µM
same,IC50,[9],0.04 µM
same,IC50,[10],0.23 µM
same,IC50,[11],> 1 µM
same,IC50,[12],> 1 µM
same,IC50,[13],0.0004 µM
same,IC50,[14],0.025 µM
same,IC50,[15],0.584 µM
same,IC50,[16],> 40 µM
same,MCC at 72 h,[17],20 µM
same,MCC at 72 h,[18],100 µM
same,EC50,[19],> 4 µM
same,EC50,[20],9 µM
same,EC50,[21],> 20 µM
same,EC50,[22],20 µM
same,EC50,[23],20 µM
same,EC50,[24],20 µM
same,MCC at 72 h,[25],20 µM
same,EC50,[26],> 4 µM
same,EC50,[27],> 4 µM
same,EC50,[28],> 4 µM
same,EC50,[29],> 4 µM
same,EC50,[30],> 4 µM
same,MCC,[31],20 µM
same,CC50,[32],7.9 µM
same,EC50,[33],> 4 µM
same,EC50,[34],> 4 µM
same,EC50,[35],> 4 µM
same,EC50,[36],> 4 µM
same,EC50,[37],> 4 µM
same,EC50,[38],> 4 µM
same,CC50,[39],8.5 µM
same,EC50,[40],> 4 µM
same,EC50,[41],> 4 µM
Cc1cc(C)cc(S(=O)(=O)c2c(C(=O)NC(C)CS(N)(=O)=O)[nH]c3ccc(Cl)cc23)c1 (configuration not stated),EC50,[1],> 20 µM
same,EC50,[2],> 20 µM
same,EC50,[3],0.0023 µM
same,EC50,[4],> 10 µM
same,IC50,[5],15 µM
same,IC50,[6],8.8 µM
same,IC50,[7],13 µM
same,IC50,[8],0.002 µM
same,IC50,[9],0.036 µM
same,IC50,[10],0.39 µM
same,IC50,[11],> 1 µM
same,IC50,[12],> 1 µM
same,IC50,[13],0.0004 µM
same,IC50,[14],0.004 µM
same,IC50,[15],0.233 µM
same,IC50,[16],1.94 µM
same,MCC at 72 h,[17],100 µM
same,MCC at 72 h,[18],≥ 20 µM
same,EC50,[19],3 µM
same,EC50,[20],12 µM
same,EC50,[21],> 20 µM
same,EC50,[22],20 µM
same,EC50,[23],> 20 µM
same,EC50,[24],> 20 µM
same,MCC at 72 h,[25],20 µM
same,EC50,[26],> 4 µM
same,EC50,[27],> 4 µM
same,EC50,[28],> 4 µM
same,EC50,[29],> 4 µM
same,EC50,[30],> 4 µM
same,MCC,[31],20 µM
same,CC50,[32],12.2 µM
same,EC50,[33],> 4 µM
same,EC50,[34],> 4 µM
same,EC50,[35],> 4 µM
same,EC50,[36],> 4 µM
same,EC50,[37],> 4 µM
same,EC50,[38],> 4 µM
same,CC50,[39],11.1 µM
same,EC50,[40],> 4 µM
same,EC50,[41],> 4 µM
